The list is not random: actives were taken first. Their share in the collection is about 2.3%.
CRFBP-R2 agonist = agonists of human CRF-binding protein/CRF-R2 receptor complex. HEK293 CRF-R2/CRF-BP, calcium dye fluorescence (FLIPR); percent of saturating CRF peptide response. activation, % at 13.2 µM. 350,000 tested, 0.46% active. AID 588473;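 active = activation of at least 50%, plus an integration ratio under a set limit after plate pattern correction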
Rpn11 inh = blocks the human proteasome subunit Rpn11; calls only at 20 µM; human 26S proteasome, Ub4-pepOG fluorescence polarization; 20S core pre-blocked with epoxomicin; O00487; 360,000 tested, 0.59% active;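 active = inhibition at 20 µM, scaled to each plate's controls, above about 33%, limit read from the data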
Target sequence (O00487 whole entry, looked up): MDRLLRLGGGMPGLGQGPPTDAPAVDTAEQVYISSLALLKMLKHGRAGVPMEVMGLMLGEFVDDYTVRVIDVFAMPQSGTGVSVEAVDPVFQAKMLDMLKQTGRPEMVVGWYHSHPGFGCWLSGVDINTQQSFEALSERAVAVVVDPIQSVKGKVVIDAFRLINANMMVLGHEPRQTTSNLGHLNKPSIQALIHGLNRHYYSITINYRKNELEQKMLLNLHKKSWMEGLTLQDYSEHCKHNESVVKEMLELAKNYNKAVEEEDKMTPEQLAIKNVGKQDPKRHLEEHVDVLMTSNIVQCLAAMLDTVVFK
CRFBP-R2 block = CRF-BP/CRF-R2 complex antagonism; AID 588475; HEK293 CRF-R2/CRF-BP, CRF-induced calcium fluorescence; 350,000 tested, 0.59% active; inhibition, % at 11.8 µM;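 active = inhibition of the ligand-induced calcium signal above about 50% at the single tested concentration, limit read from the data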
HNF4A DNA FP = change in binding of human HNF4 alpha to DNA; activity change, % at 10 µM; HNF4a-FITC DNA binding, fluorescence polarization, 1 h; P41235; 360,000 tested, 0.3% active; AID 1224865; in the data active = activity change above about 30%, passing the limit was not always enough
TPT1 inh = inhibitors of Candida albicans tRNA 2'-phosphotransferase TPT1. inhibition, % at 5 µM. 300,000 tested, 0.81% active. recombinant caTPT1, FP RNA substrate dephosphorylation;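 active = inhibition above the mean of all tested compounds plus 3 SD, set per screening campaign, cut at about 24% in these data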
CSN deneddyl inh = CSN deneddylation inhibition; Q92905; Purified CSN, SCF-Nedd8-OG deneddylation, fluorescence polarization; inhibition, % at 12.5 µM; 360,000 tested, 0.38% active;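 active = pattern-corrected inhibition above about 35%, with an unprinted fluorescence ratio check between 0.5 and 1.5, limit read from the data, passing the limit was not always enough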
Target sequence (Q92905 whole entry, looked up, one chain of several): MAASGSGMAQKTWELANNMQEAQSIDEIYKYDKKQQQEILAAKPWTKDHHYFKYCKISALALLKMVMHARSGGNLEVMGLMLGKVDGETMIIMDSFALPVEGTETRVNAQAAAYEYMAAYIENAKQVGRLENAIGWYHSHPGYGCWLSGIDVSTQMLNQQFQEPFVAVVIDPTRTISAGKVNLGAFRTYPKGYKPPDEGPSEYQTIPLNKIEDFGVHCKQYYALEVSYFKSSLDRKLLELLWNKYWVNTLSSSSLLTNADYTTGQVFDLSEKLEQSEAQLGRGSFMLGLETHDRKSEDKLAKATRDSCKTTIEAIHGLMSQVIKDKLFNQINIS
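assay system = purified human Csn5 enzyme expressed in HEK293T cells | amount = 0.24 nM enzyme | buffer or medium = Tris/NaCl/DTT buffer, pH 7.5 | reagent = 10 nM SCFSkp2-Nedd8OG | compound = one concentration, 12.5 µM, 0.25% DMSO | times = 90 min reaction at room temperature | signal = FP | read-out basis = % inhibition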
Rpn11 inh conf = confirmation of human proteasome Rpn11 inhibitors; purified human 26S proteasome, Ub4-pepOG fluorescence polarization; proteasome pretreated with epoxomicin; inhibition, % at 20 µM; shares compounds with Rpn11 inh; 1,900 tested, 29% active
MMP-2 counter = blocks human MMP-2, flagging nonselective RPN11 hits; shares compounds with Rpn11 inh; recombinant MMP-2, FRET peptide cleavage fluorescence; inhibition, % at 20 µM; 1,900 tested, 4% active; AID 602330;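 note: human MMP-2 activated beforehand with APMA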
Thrombin inh = thrombin (bovine) inhibition counter-screen. bovine thrombin cleavage of Ub4-pepOG, fluorescence polarization. AID 602333. 1,900 tested, 13% active. shares compounds with Rpn11 inh. inhibition, % at 20 µM;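 active = mean inhibition at least 40% at 20 µM, or signal 3 deviations below plate average, so some actives read negative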
Large screens that a line does not name were inactive (follow-up assays come after a bar, where shown). Cut-off read from the data, not from the text of the source, unless noted: active = inhibition above about 40%; inactive = the rest.

Cc1cc(=O)oc2cc(OCC(=O)N3CCc4ccccc4C3)ccc12	none
Cc1ccc(C(=O)N=c2sccn2C)cc1S(=O)(=O)N1CCOCC1	Rpn11 inh active, HNF4A DNA FP 37 | Rpn11 inh conf inactive | MMP-2 counter inactive | Thrombin inh inactive
O=C(c1cc2ccccn2n1)N1CCN(c2cccc(C(F)(F)F)c2)CC1	none
O=C(Nc1ccccc1Br)c1ccc2nccnc2c1	none
O=C(NCC(c1ccco1)N1CCCCC1)c1ccc(S(=O)(=O)Nc2ccccc2)cc1 (stereo unspecified)	none
O=C(C[n+]1cc(Br)cc2ccccc21)c1ccc(Cl)cc1	none
CCN1CC(O)=C(c2nc3ccccc3s2)C1=N	Rpn11 inh active | Rpn11 inh conf inactive | MMP-2 counter inactive | Thrombin inh inactive
CC1(C)CC(=O)C(C=NCC2CCN(C(=O)Cc3ccccc3)CC2)=C(O)C1	Rpn11 inh active | Rpn11 inh conf 93 | MMP-2 counter inactive | Thrombin inh inactive
COc1ccc(OCC(=O)Nc2cc(-c3nn4c(C)nnc4s3)ccc2C)cc1	Rpn11 inh active, HNF4A DNA FP 42 | Rpn11 inh conf inactive | MMP-2 counter inactive | Thrombin inh inactive
Cc1ccc(NC(=O)CN2C(=O)S/C(=C/c3ccc(O)c([N+](=O)[O-])c3)C2=O)cc1C	none (no result: TPT1 inh)
COc1ccccc1NC(=O)CCN1C(=O)/C(=C\c2cc(OC)c(OC)c(OC)c2)SC1=S	none
O=C1CC(CCC(=O)NC2CC2)c2ccccc2N1 (stereo unspecified)	none
CC(=O)Nc1ccc(S(=O)(=O)NCC(=O)N2CCN(S(=O)(=O)c3cccs3)CC2)cc1	none (no result: TPT1 inh)
Cc1c(C(=O)N2CCCC2)nnn1-c1nonc1N	none
Cc1ccc2oc(=O)c(/C=C(\O)c3ccco3)nc2c1	CRFBP-R2 agonist 147.2, Rpn11 inh active, HNF4A DNA FP 41.0 | Rpn11 inh conf 70.0 | MMP-2 counter inactive | Thrombin inh inactive
COc1ccc(CC(=O)Nc2ccc(-c3nc4cc(C)ccc4o3)c(O)c2)cc1OC	Rpn11 inh active | Rpn11 inh conf inactive | MMP-2 counter inactive | Thrombin inh inactive
CCc1c(O)nc(SCC(=O)Nc2ccc(Br)cc2)n(-c2ccc(C)cc2)c1=O	none
Cc1ccc(NC(=O)c2ncn(CCCN(C)CCc3ccccn3)n2)cc1C	none (no result: TPT1 inh)
CCCCC(CC)CNC(=O)CCS(=O)(=O)c1cccc2nonc12 (stereo unspecified)	none
O=C(c1ccc(F)cc1)N1CCCC(N2CCN(Cc3ccc4c(c3)OCO4)CC2)C1 (stereo unspecified)	none
CCCSCCCNC(=O)c1cc2c(s1)CS(=O)(=O)C2	none
Cc1cc(/C=C2\C(=N)N3C(SCc4ccccc4)=NSC3=NC2=O)c(C)n1Cc1ccccc1	Rpn11 inh active | Rpn11 inh conf inactive | MMP-2 counter inactive | Thrombin inh inactive
O=C(CSc1ncccc1C(=O)O)c1cccc(C(F)(F)F)c1	Rpn11 inh active, HNF4A DNA FP 56 | Rpn11 inh conf inactive | MMP-2 counter inactive | Thrombin inh inactive
COc1ccc(-n2cccc2/C=C2/NC(=O)N(c3cccc(Cl)c3)C2=O)cc1	Rpn11 inh active | Rpn11 inh conf inactive | MMP-2 counter inactive | Thrombin inh inactive
O=C(O)CSc1ncnc2nc[nH]c12	Rpn11 inh active | Rpn11 inh conf inactive | MMP-2 counter inactive | Thrombin inh inactive
COc1ccc(-n2c(C)cc(/C=C3\C(=N)N4N=C(CC(=O)N5CCOCC5)SC4=NC3=O)c2C)c(OC)c1	Rpn11 inh active | Rpn11 inh conf inactive | MMP-2 counter inactive | Thrombin inh inactive
COc1cc(C2CC(=O)C3=C(C2)Nc2ncnn2C3c2cccs2)cc(OC)c1OC (stereo unspecified)	none
COc1cccc(Cn2c(N)c(C#N)c3nc4ccccc4nc32)c1OC	Rpn11 inh active | Rpn11 inh conf inactive | MMP-2 counter inactive | Thrombin inh inactive
Nc1ccc2c(c1)C(=NO)c1cc([N+](=O)[O-])ccc1-2	Rpn11 inh active, HNF4A DNA FP 52 (no result: TPT1 inh) | Rpn11 inh conf inactive | MMP-2 counter inactive | Thrombin inh inactive
O=c1[nH]c(/C=C/c2ccc(Br)cc2)nc2ccccc12	none
CCOc1ccc(C2C(C(=O)c3ccc(C)o3)=C(O)C(=O)N2c2nc(C)c(C(=O)OC)s2)cc1 (stereo unspecified)	Rpn11 inh active | Rpn11 inh conf inactive | MMP-2 counter inactive | Thrombin inh inactive
COc1ccc2c3c([nH]c2c1)[C@H]1C[C@H]2[C@H](C[C@@H](O)[C@H](OC)[C@H]2C(=O)O)CN1CC3	none
COC(=O)c1c(NC(=O)COC(=O)Cn2cnc3ccccc32)sc2c1CCCC2	none
CCOC(=O)Cn1c(C)cc(COC)c(C#N)c1=O	none
COc1cc(-c2nc3cccc(C)n3c2NCC2CCCO2)ccc1O (stereo unspecified)	Rpn11 inh active | Rpn11 inh conf inactive | MMP-2 counter inactive | Thrombin inh active
O=C(CSc1nnc(C2CC2)n1-c1ccccc1)NCCc1ccc(F)cc1	none
Cc1cccc(OCC(O)CN2C(C)(C)CC(O)CC2(C)C)c1C (stereo unspecified)	none
Cc1cc(C)c2c(N)c3cccc(C)c3nc2n1	Rpn11 inh active | Rpn11 inh conf 54 | MMP-2 counter inactive | Thrombin inh inactive
CNc1cc([N+](=O)[O-])ccc1N/C=C/C(=O)c1ccc2c(c1)OCO2	none
CC1=CC(=C2N=C(c3ccccc3)OC2=O)C=C(C)O1	Rpn11 inh active, CSN deneddyl inh 62 | Rpn11 inh conf 152 | MMP-2 counter inactive | Thrombin inh inactive
Cc1cc(C)n(CC(O)Cn2c3ccccc3c3ccccc32)c(=O)n1 (stereo unspecified)	Rpn11 inh active | Rpn11 inh conf inactive | MMP-2 counter inactive | Thrombin inh inactive
O=[N+]([O-])c1ccc(NN=C(Oc2ccccc2)c2ccc([N+](=O)[O-])cc2)cc1	Rpn11 inh active (no result: TPT1 inh) | Rpn11 inh conf inactive | MMP-2 counter inactive | Thrombin inh inactive
COc1ccc(NS(=O)(=O)c2cc([N+](=O)[O-])ccc2N/N=C/c2c(C)[nH]c3ccccc23)cc1	CRFBP-R2 agonist 51, Rpn11 inh active, HNF4A DNA FP 77 (no result: TPT1 inh) | Rpn11 inh conf 44 | MMP-2 counter inactive | Thrombin inh inactive
Nc1ncn(C23CC4CC(CC(C4)C2)C3)n1	none
COc1ccc(Cn2nnnc2C(c2cccs2)N2CCN(c3ccc([N+](=O)[O-])cc3)CC2)cc1 (stereo unspecified)	Rpn11 inh active | Rpn11 inh conf inactive | MMP-2 counter inactive | Thrombin inh inactive

Compound activity from PubChem BioAssay.
